Assay results taken from ChEMBL document CHEMBL3399927, “Identification of novel inhibitors of Aurora A with a 3-(pyrrolopyridin-2-yl)indazole scaffold” (Bioorg Med Chem, 2015).
Activity calls are given as the source filed them. The rule behind the calls is not given here.

Legend:
[1] = target: Cell division cycle 7-related protein kinase (Homo sapiens) (UniProt O00311); experiment: Inhibition of CDC7 (unknown origin)
[2] = target: Dual specificity mitogen-activated protein kinase kinase 1 (Homo sapiens) (UniProt Q02750); experiment: Inhibition of MEK1 (unknown origin) at 1 ug/ml relative to control
Dual specificity mitogen-activated protein kinase kinase 1 (Homo sapiens), sequence (Q02750 whole entry): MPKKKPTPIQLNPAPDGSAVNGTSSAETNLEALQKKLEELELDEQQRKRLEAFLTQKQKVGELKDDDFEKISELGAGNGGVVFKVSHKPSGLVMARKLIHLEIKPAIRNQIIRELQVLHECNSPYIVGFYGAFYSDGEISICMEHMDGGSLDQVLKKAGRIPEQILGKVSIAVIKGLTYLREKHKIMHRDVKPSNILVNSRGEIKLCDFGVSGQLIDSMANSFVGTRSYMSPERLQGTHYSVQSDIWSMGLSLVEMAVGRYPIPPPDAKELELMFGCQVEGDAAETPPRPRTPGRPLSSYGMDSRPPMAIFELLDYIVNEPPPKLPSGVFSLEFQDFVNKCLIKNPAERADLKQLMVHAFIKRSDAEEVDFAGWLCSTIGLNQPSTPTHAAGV

[3] = Antiproliferative activity against human HCT116 cells after 72 hrs by MTT assay; assay type: functional, cell-based; details: HCT-116, 72 h
Method in brief: (§1)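 Cells grown in RPMI-1640 with heat-inactivated 10% FBS, penicillin 100 units/mL and streptomycin 100 μg/mL, at 37 °C under 20% O2, 5% CO2. Compounds dissolved in DMSO at 10.0 mg/mL (stock), then diluted. Cells were plated for 24 h, exposed to a range of concentrations for 72 h, and viability was read by MTT. IC50 is 50% absorbance inhibition versus control cells; means of three experiments.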

[4] = Antiproliferative activity against human HL60 cells after 72 hrs by MTT assay; assay type: functional, cell-based; details: HL-60, 72 h
Method in brief: as §1

HCT-116 [5] = experiment: Induction of apoptosis in human HCT116 cells at 200 nM after 24 hrs by FACS analysis relative to control; assay type: functional
[6] = target: Serine/threonine-protein kinase B-raf (Homo sapiens) (UniProt P15056); experiment: Inhibition of BRAF (unknown origin) at 1 ug/ml relative to control
Serine/threonine-protein kinase B-raf (Homo sapiens), sequence (P15056 whole entry): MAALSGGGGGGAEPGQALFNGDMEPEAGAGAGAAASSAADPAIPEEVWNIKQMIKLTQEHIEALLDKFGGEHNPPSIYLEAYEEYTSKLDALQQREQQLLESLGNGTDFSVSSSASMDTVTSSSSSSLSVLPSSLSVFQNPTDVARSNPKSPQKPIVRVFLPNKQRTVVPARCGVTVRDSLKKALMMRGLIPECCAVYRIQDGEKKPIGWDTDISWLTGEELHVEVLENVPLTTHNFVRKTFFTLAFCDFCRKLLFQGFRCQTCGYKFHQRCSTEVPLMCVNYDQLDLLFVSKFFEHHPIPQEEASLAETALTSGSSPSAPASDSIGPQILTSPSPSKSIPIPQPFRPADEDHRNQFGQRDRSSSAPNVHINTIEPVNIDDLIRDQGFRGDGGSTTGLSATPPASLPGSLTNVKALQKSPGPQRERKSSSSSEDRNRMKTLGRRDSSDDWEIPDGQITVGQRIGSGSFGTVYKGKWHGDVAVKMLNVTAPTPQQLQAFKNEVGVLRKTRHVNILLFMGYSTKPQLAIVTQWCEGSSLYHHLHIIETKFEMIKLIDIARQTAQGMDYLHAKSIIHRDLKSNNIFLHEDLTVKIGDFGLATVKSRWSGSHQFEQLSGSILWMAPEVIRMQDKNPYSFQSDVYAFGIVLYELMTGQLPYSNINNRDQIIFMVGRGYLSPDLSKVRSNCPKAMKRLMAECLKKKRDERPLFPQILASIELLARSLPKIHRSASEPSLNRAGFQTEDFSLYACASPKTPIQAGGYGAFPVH

[7] = Antiproliferative activity against human SMMC7721 cells after 72 hrs by MTT assay; assay type: functional, cell-based; details: SMMC-7721, 72 h
Method in brief: as §1

[8] = target: T1, Inhibitor of nuclear factor kappa-B kinase subunit beta (Homo sapiens) (UniProt O14920); experiment: Inhibition of IKKbeta (unknown origin) at 1 ug/ml relative to control
T1 sequence (whole entry): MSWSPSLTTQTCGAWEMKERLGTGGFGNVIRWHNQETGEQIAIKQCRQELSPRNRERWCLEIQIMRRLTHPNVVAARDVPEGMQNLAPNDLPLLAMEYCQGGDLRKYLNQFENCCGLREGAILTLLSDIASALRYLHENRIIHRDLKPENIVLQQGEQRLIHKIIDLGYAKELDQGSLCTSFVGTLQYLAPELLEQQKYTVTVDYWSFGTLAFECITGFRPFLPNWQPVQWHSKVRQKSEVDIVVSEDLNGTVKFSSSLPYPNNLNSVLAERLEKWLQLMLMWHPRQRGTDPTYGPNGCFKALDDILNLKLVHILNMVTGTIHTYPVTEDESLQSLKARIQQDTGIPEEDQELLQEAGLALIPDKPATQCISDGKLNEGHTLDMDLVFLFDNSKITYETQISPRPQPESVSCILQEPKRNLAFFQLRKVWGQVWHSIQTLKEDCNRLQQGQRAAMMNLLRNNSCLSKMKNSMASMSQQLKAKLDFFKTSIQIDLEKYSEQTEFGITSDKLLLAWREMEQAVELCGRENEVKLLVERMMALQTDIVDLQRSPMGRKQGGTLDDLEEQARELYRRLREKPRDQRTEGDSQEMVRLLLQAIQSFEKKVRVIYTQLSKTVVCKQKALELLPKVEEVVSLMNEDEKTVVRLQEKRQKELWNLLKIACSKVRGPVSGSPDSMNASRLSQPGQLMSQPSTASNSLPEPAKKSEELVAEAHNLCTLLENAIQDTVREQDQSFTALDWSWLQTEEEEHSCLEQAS

[9] = Cell cycle arrest in human HCT116 cells assessed as accumulation at G2/M phase at 200 nM after 24 hrs by FACS analysis; assay type: functional, cell-based; details: HCT-116
HCT-116 [10] = experiment: Ratio of taxol IC50 to compound IC50 for human HCT116 cells; assay type: functional
[11] = target: Glycogen synthase kinase-3 beta (Homo sapiens) (UniProt P49841); experiment: Inhibition of GSK3beta (unknown origin) at 1 ug/ml relative to control
Glycogen synthase kinase-3 beta (Homo sapiens), sequence (P49841 whole entry, looked up): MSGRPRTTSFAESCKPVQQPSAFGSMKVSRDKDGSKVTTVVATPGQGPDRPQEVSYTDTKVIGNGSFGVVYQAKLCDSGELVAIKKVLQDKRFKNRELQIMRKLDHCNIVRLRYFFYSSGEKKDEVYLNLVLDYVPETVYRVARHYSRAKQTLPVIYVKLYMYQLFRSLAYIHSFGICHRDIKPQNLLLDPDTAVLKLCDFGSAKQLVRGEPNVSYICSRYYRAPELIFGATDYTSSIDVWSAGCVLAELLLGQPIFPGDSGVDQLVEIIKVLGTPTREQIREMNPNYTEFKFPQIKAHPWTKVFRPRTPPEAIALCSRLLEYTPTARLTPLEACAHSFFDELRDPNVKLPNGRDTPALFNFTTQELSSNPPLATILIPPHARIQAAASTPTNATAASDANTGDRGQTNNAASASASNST

[12] = target: Cyclin-dependent kinase 2 (Homo sapiens) (UniProt P24941); experiment: Inhibition of CDK2 (unknown origin) at 1 ug/ml relative to control
[13] = Cell cycle arrest in human HCT116 cells assessed as accumulation at G2/M phase after 24 hrs by FACS analysis; assay type: functional, cell-based; details: HCT-116
[14] = target: T2, Aurora kinase A (Homo sapiens) (UniProt O14965); experiment: Inhibition of human full length Aurora A at 1 ug/ml by Z'-LYTE assay
T2 sequence (whole entry): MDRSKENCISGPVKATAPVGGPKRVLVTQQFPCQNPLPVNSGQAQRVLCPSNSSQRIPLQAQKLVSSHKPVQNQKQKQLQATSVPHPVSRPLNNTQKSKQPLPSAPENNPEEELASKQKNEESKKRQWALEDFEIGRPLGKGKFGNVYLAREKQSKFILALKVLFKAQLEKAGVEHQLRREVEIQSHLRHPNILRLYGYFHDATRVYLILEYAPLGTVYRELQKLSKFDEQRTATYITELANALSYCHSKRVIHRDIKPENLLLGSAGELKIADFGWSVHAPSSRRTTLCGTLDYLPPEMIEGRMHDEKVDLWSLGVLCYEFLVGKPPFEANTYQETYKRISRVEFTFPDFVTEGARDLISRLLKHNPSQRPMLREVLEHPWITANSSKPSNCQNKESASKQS

KB = experiment: Antiproliferative activity against human KB cells after 72 hrs by MTT assay; assay type: functional, cell-based
Method in brief: as §1

A549 = experiment: Antiproliferative activity against human A549 cells after 72 hrs by MTT assay; assay type: functional, cell-based; details: A549, 72 h
Aurora kinase A = target: T3, Aurora kinase A (Homo sapiens, UniProt O14965); experiment: Inhibition of human full length Aurora A by Z'-LYTE assay
T3 sequence (O14965 whole entry): T2 sequence (whole entry)

[15] = target: T4, Serine/threonine-protein kinase Chk1 (Homo sapiens) (UniProt O14757); experiment: Inhibition of CHK1 (unknown origin) at 1 ug/ml relative to control
T4 sequence (whole entry): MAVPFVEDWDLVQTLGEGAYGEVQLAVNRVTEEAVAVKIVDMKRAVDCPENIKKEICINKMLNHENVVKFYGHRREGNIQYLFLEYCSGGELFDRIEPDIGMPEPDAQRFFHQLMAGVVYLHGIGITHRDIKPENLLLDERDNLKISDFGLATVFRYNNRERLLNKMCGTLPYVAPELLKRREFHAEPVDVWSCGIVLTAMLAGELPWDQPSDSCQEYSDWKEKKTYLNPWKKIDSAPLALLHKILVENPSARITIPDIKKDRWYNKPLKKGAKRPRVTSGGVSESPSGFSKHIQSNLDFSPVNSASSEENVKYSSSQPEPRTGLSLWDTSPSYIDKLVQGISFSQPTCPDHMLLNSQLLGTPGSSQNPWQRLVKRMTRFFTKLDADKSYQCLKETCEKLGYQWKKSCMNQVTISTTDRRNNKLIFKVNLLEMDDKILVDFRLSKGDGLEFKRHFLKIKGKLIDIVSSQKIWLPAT
Method in brief: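 Fixed-concentration screen at 1 µg/mL using the luminescent ADP-Glo assay.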

[16] = target: Protein kinase C (PKC) (Homo sapiens) (UniProt O94806+P41743+P17252+P05129+Q05655+P05771+Q05513+Q02156+P24723+Q15139+Q04759); experiment: Inhibition of PKC (unknown origin) at 1 ug/ml relative to control
Method in brief: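 Fixed-concentration screen at 1 µg/mL with a Z'-LYTE kinase assay kit.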

[17] = Apparent permeability across apical to basolateral side in MDCK cells by HPLC; assay type: ADME, cell-based, Canis lupus familiaris; details: dog

Cell division cycle 7-related protein kinase (Homo sapiens), sequence (O00311 whole entry, looked up): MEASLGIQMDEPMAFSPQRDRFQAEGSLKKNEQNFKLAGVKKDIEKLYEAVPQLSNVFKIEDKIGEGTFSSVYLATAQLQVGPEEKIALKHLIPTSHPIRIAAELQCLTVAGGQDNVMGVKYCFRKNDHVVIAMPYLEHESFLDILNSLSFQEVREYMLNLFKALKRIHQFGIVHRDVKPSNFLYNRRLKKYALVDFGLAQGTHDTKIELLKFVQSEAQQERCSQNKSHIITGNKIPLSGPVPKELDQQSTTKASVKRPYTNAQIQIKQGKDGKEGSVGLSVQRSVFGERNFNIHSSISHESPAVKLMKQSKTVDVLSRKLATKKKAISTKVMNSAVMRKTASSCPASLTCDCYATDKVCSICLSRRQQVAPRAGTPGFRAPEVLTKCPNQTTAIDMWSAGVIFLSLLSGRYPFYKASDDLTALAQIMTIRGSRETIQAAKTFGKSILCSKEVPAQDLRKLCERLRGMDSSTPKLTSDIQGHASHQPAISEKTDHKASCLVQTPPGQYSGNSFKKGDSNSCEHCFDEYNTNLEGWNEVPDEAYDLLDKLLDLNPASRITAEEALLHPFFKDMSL

IC50 [1] [nM]	inhibition [2] [%]	inhibition [6] [%]	inhibition [8] [%]	inhibition [11] [%]	inhibition [12] [%]	inhibition [14] [%]	IC50 (KB) [nM]	IC50 (A549) [nM]	IC50 (Aurora kinase A) [nM]	inhibition [15] [%]	inhibition [16] [%]	Papp A→B [17] [×10⁻⁶ cm/s]	Structure (SMILES)	IC50 [3] [nM]	IC50 [4] [nM]	Activity (HCT-116 [5]) [%]	IC50 [7] [nM]	Activity [9]	Ratio IC50 (HCT-116 [10])	Activity [13]
11													N#Cc1ccc2c(-c3cc4cc(CN5CCOCC5)ccc4[nH]3)n[nH]c2c1							
	6.64	16.4	0.55	19.3	13.8	75.4	32	1430	519	20.5	0.62	6.07	CN(C(=O)Nc1ccccc1)c1ccc2[nH]c(-c3n[nH]c4ccccc34)cc2n1	1.3	8.3	25.4	280	Active	3	Dose-dependent effect
